According to ChEMBL document CHEMBL1132632, “Conformational and quantitative structure-activity relationship study of cytotoxic 2-arylidenebenzocycloalkanones” (J Med Chem, 1999):
Starred links: 1 amine or outer side, 2 acyl side, 3 side chain; linkers in the order of their positions; H or OH if unused. Positions of bridges follow the written chain, without caps; N, C: chain ends. Non-standard residues stand in square brackets, D forms with d. Residues, ends and D or L forms follow the SMILES beside them. Chains are numbered I, II in the order given. Actinocin(1to9) = Cc1c2oc3c(C)ccc(C(=O)[*:2])c3nc-2c(C(=O)[*:1])c(N)c1=O; NMeV = CN[C@H](C(=O)O)C(C)C; Sar = CNCC(=O)O

Experiments:
CCRF-CEM [1] = test: Inhibitory activity was tested against CEM cells; type: functional, cell-based; conditions: Homo sapiens
CCRF-CEM [2] = test: Average potency against CEM cells; type: functional, Homo sapiens
Tumor Cell line [3] = test: Tested against human tumor cell lines, mean graph mid point values(MG MID) are determined.; type: functional
In short: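 Panel of about 55 human tumor cell lines from nine cancer types: leukemia, melanoma, non-small-cell lung, colon, CNS, ovarian, renal, prostate and breast. Compounds were tested from 10⁻⁴ to 10⁻⁸ M, and the 50% growth-inhibitory concentration was found for each line.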

L1210 [4] = test: Average potency against L1210 cells; type: functional, Mus musculus
MOLT-4 [5] = test: Average potency against Molt4/C8cells; type: functional, Homo sapiens
MOLT-4 [6] = test: Inhibitory activity was tested against Molt4/C8 cells; type: functional, cell-based; conditions: Homo sapiens
P388 [7] = test: Average potency against P388 cells; type: functional, Mus musculus
P388 [8] = test: Inhibitory activity was tested against P388 cells; type: functional, cell-based; conditions: Mus musculus
L1210 [9] = test: Inhibitory activity was tested against L1210 cells; type: functional, cell-based; conditions: Mus musculus
Jurkat [10] = test: (§1) IC80 concentrations of the compounds were used in determining the inhibition of RNA synthesis using Jurkat T cells.; type: functional, Homo sapiens
Jurkat [11] = test: (§2) IC80 concentrations of the compounds were used in determining the inhibition of protein synthesis using Jurkat T cells.; type: functional, Homo sapiens
Jurkat [12] = test: (§3) Inhibitory concentration against Human Jurkat T cells; type: functional, cell-based
Jurkat [13] = test: as §3; type: functional
Tumor Cell line [14] = test: as §3; type: functional, cell-based
In short: (§4)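 Human Jurkat T cells were exposed to compounds for 48 h. Viability was scored by nigrosin dye exclusion in place of trypan blue. IC50 and IC80 were derived from these counts.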

Tumor Cell line [15] = test: as §3; type: functional; in short: as §4
Tumor Cell line [16] = test: as §1; type: functional, Homo sapiens
Tumor Cell line [17] = test: as §2; type: functional, Homo sapiens

Row | SMILES | IC50 (CCRF-CEM [1]) [µM] | AP (CCRF-CEM [2]) [µM] | MG MID (Tumor Cell line [3]) [µM] | AP (L1210 [4]) [µM] | AP (MOLT-4 [5]) [µM] | IC50 (MOLT-4 [6]) [µM] | AP (P388 [7]) [µM] | IC50 (P388 [8]) [µM] | IC50 (L1210 [9]) [µM] | Inhibition (Jurkat [10]) [%] | Inhibition (Jurkat [11]) [%] | IC50 (Jurkat [12]) [µM] | IC80 (Jurkat [13]) [µM] | IC50 (Tumor Cell line [14]) [µM] | IC80 (Tumor Cell line [15]) [µM] | Inhibition (Tumor Cell line [16]) [%] | Inhibition (Tumor Cell line [17]) [%]
1 | O=C1CCCCC/C1=C\c1ccc(Cl)cc1 | 43.5 | 136 | 33.1 | 227 | 186 | 52.6 | 34.5 | 19.1 | 83 |  |  |  |  |  |  |  | 
2 | O=C1CCCCC/C1=C\c1cccc(F)c1 | 224 | 136 | 67.6 | 227 | 186 | 482 | 34.5 | > 50 | 382 |  |  |  |  |  |  |  | 
3 | Cc1cccc(/C=C2\CCCCCC2=O)c1 | 170 | 136 | 81.3 | 227 | 186 | 228 | 34.5 | 29.8 | 263 |  |  |  |  |  |  |  | 
4 | O=C1/C(=C/c2cccc(F)c2)CCCc2ccccc21 | 11.2 | 47 | 16.2 | 85.2 | 66 | 28.3 | 11.2 | 10.9 | 134 |  |  |  |  |  |  |  | 
5 | O=C1/C(=C/c2cccc([N+](=O)[O-])c2)CCCc2ccccc21 | 7.72 | 47 | 10.2 | 85.2 | 66 | 8.82 | 11.2 | 15.8 | 48.8 |  |  |  |  |  |  |  | 
6 | O=C1CCCCC/C1=C\c1cccc([N+](=O)[O-])c1 | 30.1 | 136 | 30.2 | 227 | 186 | 39.2 | 34.5 | 23.6 | 162 |  |  |  |  |  |  |  | 
7 | O=C1/C(=C/c2ccc(Cl)cc2)CCCc2ccccc21 | 15.1 | 47 | 17 | 85.2 | 66 | 33 | 11.2 | 9.5 | 51.8 |  |  |  |  |  |  |  | 
8 | Cc1ccc(/C=C2\CCCc3ccccc3C2=O)cc1 | 11.4 | 47 | 11.2 | 85.2 | 66 | 21.3 | 11.2 | 11.8 | 25 | 84.2 | 46.3 | 14.6 | 23.3 |  |  |  | 
9 | COc1cccc(/C=C2\CCCCCC2=O)c1 | 128 | 136 | 85.1 | 227 | 186 | 170 | 34.5 | > 50 | 283 |  |  |  |  |  |  |  | 
10 | Cc1ccc(/C=C2\CCCCCC2=O)cc1 | > 500 | 136 | 83.2 | 227 | 186 | > 500 | 34.5 | > 50 | > 500 |  |  |  |  |  |  |  | 
11 | O=C1CCCCC/C1=C\c1cccc(Cl)c1 | 40.5 | 136 | 41.7 | 227 | 186 | 88.6 | 34.5 | 25.7 | 144 |  |  |  |  |  |  |  | 
12 | O=C1/C(=C/c2ccc([N+](=O)[O-])cc2)CCCc2ccccc21 | > 500 | 47 | 89.1 | 85.2 | 66 | > 500 | 11.2 | 10.9 | > 500 |  |  |  |  |  |  |  | 
13 | O=C1/C(=C/c2cccc([N+](=O)[O-])c2)Cc2ccccc21 | 222 | 155 | 91.2 | 127 | 267 | > 500 | 42.9 | > 50 | 256 |  |  |  |  |  |  |  | 
14 | COc1ccc(/C=C2\CCCCCC2=O)cc1 | 194 | 136 | 100 | 227 | 186 | 250 | 34.5 | > 50 | 306 |  |  |  |  |  |  |  | 
15 | O=C1/C(=C/c2cccc(Br)c2)Cc2ccccc21 | 32.4 | 155 | 46.7 | 127 | 267 | 173 | 42.9 | 21 | 43.3 |  |  |  |  |  |  |  | 
16 | O=C1CCCCC/C1=C\c1ccc([N+](=O)[O-])cc1 | 36.3 | 136 | 30.2 | 227 | 186 | 39.6 | 34.5 | 25.2 | 104 |  |  |  |  |  |  |  | 
17 | COc1ccc(/C=C2\CCCc3ccccc3C2=O)cc1 | 0.35 | 47 | 0.269 | 85.2 | 66 | 0.47 | 11.2 | 1.6 | 0.34 |  |  |  |  | 3.5 | 5.6 | 92.3 | 19.5
18 | O=C1/C(=C/c2cccc(Br)c2)CCc2ccccc21 | 8.79 | 115 | 11.8 | 135 | 158 | 21.2 | 20.9 | 16.6 | 158 |  |  |  |  |  |  |  | 
19 | O=C1/C(=C/c2cccc(Cl)c2)CCCc2ccccc21 | 9.44 | 47 | 16.6 | 85.2 | 66 | 23.8 | 11.2 | 8.2 | 52.3 |  |  |  |  |  |  |  | 
20 | O=C1CCCCC/C1=C\c1ccccc1 | 110 | 136 | 91.2 | 227 | 186 | 215 | 34.5 | > 50 | 261 |  |  |  |  |  |  |  | 
21 | CN(C)c1ccc(/C=C2\CCCCCC2=O)cc1 | 45.1 | 136 | 85.1 | 227 | 186 | 57.4 | 34.5 | 18.8 | 79.1 |  |  |  |  |  |  |  | 
22 | Cc1cccc(/C=C2\CCCc3ccccc3C2=O)c1 | 15.8 | 47 | 20 | 85.2 | 66 | 34.6 | 11.2 | 19.9 | 54.4 |  |  |  |  |  |  |  | 
23 | CN(C)c1ccc(/C=C2\CCCc3ccccc3C2=O)cc1 |  | 47 | 1.41 | 85.2 | 66 |  | 11.2 |  |  |  |  |  |  |  |  |  | 
24 | O=C1/C(=C/c2ccccc2)CCCc2ccccc21 | 28.9 | 47 | 18.6 | 85.2 | 66 | 42.7 | 11.2 | 12.7 | 106 |  |  |  |  |  |  |  | 
25 | COc1cccc(/C=C2\CCCc3ccccc3C2=O)c1 | 9.5 | 47 | 15.9 | 85.2 | 66 | > 100 | 11.2 | 13.9 | 56.3 |  |  |  |  |  |  |  | 
26 | O=C1CCCCC/C1=C\c1ccc(F)cc1 | 198 | 136 | 83.2 | 227 | 186 | 250 | 34.5 | > 50 | 291 |  |  |  |  |  |  |  | 
27 | N[C@@H](Cc1ccc(N(CCCl)CCCl)cc1)C(=O)O |  |  | 25.7 |  |  |  |  |  |  | 85.1 | 30.5 | 2.2 | 3.52 |  |  |  | 
28 | C[C@@H]1C[C@@H]([C@H](O)CC2CC(=O)NC(=O)C2)C(=O)[C@@H](C)C1 [CYCLOHEXIMIDE] |  |  |  |  |  |  |  |  |  | 93.3 | 71.9 | 0.93 | 1.54 |  |  |  | 
29 | Cc1c2oc3c(C)ccc(C(=O)N[C@@H]4C(=O)N[C@H](C(C)C)C(=O)N5CCC[C@H]5C(=O)N(C)CC(=O)N(C)[C@@H](C(C)C)C(=O)O[C@@H]4C)c3nc-2c(C(=O)N[C@@H]2C(=O)N[C@H](C(C)C)C(=O)N3CCC[C@H]3C(=O)N(C)CC(=O)N(C)[C@@H](C(C)C)C(=O)O[C@@H]2C)c(N)c1=O [DACTINOMYCIN] (I: T[dV]P[Sar][NMeV] / II: T[dV]P[Sar][NMeV]; ester I:1-I:C, II:1-II:C; linker I:N-II:N via Actinocin(1to9)) |  |  |  |  |  |  |  |  |  | 63.2 | 51.8 | 0.0045 | 0.0072 |  |  |  | 
